The source of these data is PubChem BioAssay.

SMILES strings stand for the structures. Active and inactive are the calls of the source.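 Rule for the calls, unless noted: active = compounds giving at least 50% inhibition in the cell-based MKP-3 phosphatase rescue imaging test; inactive = the rest.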

Test [1] is described as follows: inhibitors of TNFa-induced NFkB p65 translocation, primary screen, imaging, HUVEC, MLSMR starter and 10KST1 sets (AID 438;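 active = inhibition above 20% together with a positive visual image hit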;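 note: compound added about 3h40 before a 20 min TNFalpha stimulation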;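 for inhibition: signal is the nuclear over cytoplasmic p65 intensity ratio per well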). The note with it: HUVEC TNFa-induced p65 nuclear translocation; cell count: measured here: nuclei count (cytotoxicity indicator), at 2.08 µM; inhibition: at 2 µM, stronger effect = higher value, 0% TNFa-plus-vehicle, 100% no-TNFa wells.
The nature of test [2]: inhibitors of E-selectin induction by TNFa, primary screen, imaging, HUVEC, immunofluorescence, MLSMR starter and 10KST1 sets (AID 487;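 active = visually confirmed hit in the image check and inhibition above 20%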;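 for inhibition: signal is fraction of cell area covered by stained E-selectin grains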;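 for nuclei count: 100% = median nuclei count of all wells on the same plate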). The note with it: HUVEC TNFalpha-induced E-selectin immunofluorescence imaging, at 2 µM; inhibition: stronger effect = higher value; nuclei count: measured here: cell number, toxicity.
The nature of test [3]: DUSP6 inhibitors restoring Erk phosphorylation by chemical complementation, primary imaging in DUSP6-transfected HeLa (AID 609).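 For inhibition: phospho-Erk level distribution per well compared with pooled transfected vehicle control wells.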 Particulars: HeLa MKP-3 transfected, phospho-Erk imaging KS statistic, at 10 µM, cells stimulated with TPA for 15 min.
Test [4] concerns the target Dual specificity protein phosphatase 6 (Homo sapiens) (UniProt Q16828). The description is as above. Particulars: HeLa MKP-3 transfected, phospho-Erk imaging KS statistic; at 10 µM; stronger effect = higher value; cells stimulated with TPA for 15 min.
Test [5] deals with Voltage-gated potassium channel subunit beta-2 (Rattus norvegicus) (UniProt P62483). The experiment in a line: KvBeta enzyme negative modulators, primary screen, biochemical, NADPH fluorescence (AID 622;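 active = fluorescence slope higher than the sample average by over 3 SD, cut at about -0.22 in these data, passing the limit was not always enough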;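 note: slope of raw intensity against log time taken from 70 to 1610 s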). Particulars: recombinant KvBeta, 4-cyanobenzaldehyde reduction, at 10 µM, stronger effect = higher value.
For test [6] the target is unchanged. In words: KvBeta positive modulators, primary screen, biochemical, NADPH fluorescence (AID 623;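 active = NADPH fluorescence slope more negative than the mean of all samples by about 3 SD, 99.7% confidence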;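 note: fluorescence intensity change per second fitted from 20 to 320 s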). The note with it: Recombinant KvBeta, NADPH fluorescence decrease slope, 10 min; at 10 µM; stronger effect = lower value.
Test [7] addresses Muscarinic acetylcholine receptor M4 (Homo sapiens) (UniProt P08173). In words: compounds altering M4/GIRK thallium flux, either direction, primary screen, M4 allosteric agonist project, cell-based, HEK293 M4/GIRK, BTC-AM (AID 625;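 active = fluorescence slope after compound addition differing from the mean of all tested samples at 99.7% confidence, mostly higher but some lower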;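 note: thallium influx through GIRK channels coupled to M4 in HEK293 cells with BTC-AM dye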). The note with it: at 10 µM, actives lie on both sides. The method, boiled down: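 Material: HEK293 cells with M4 receptor and GIRK channels; Times: cells overnight at 37 °C, BTC-AM loading 1 h, reads 2 min total; Technique: kinetic BTC-AM fluorescence sampled at 1 Hz, 10 s pre-addition baseline; Read-out basis: slope over 15–24 s of trace normalized to starting intensity; Controls: carbachol positive, DMSO negative.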

The nature of test [8]: inhibitors of larval lipid processing in zebrafish, primary screen, whole organism, PED6 fluorescence, gall bladder and intestine (AID 686;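 active = a full or partial loss of lipid-probe fluorescence in the fish gall bladder, intestine or both, judged by eye; inactive = no fluorescence loss, or compound toxic to the fish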;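 note: larvae 5 to 7 days old with five fish per well; signal comes from phospholipase A2 cleavage of quenched PED6 carried via bile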). Particulars: Zebrafish larvae PED6 lipid processing, fluorescence scoring; screened at 20 µM (by protocol). The method, boiled down: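 Incubation: overnight exposure of larvae to compound plus PED6 / Test system: live zebrafish larvae aged 5-7 days, whole organism / Amount: 5 larvae per well / Read-out basis: visual per-well fluorescence inhibition score / Signal: visual fluorescence microscopy scoring of gall bladder, gut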

A short description of test [9]: inhibitors of Chlamydomonas gravitaxis, primary screen, whole organism, Chlamydomonas reinhardtii, WT vs cilia-less mutant, absorbance, 96-well (AID 463189;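 active = inhibition at or above 50% relative to wild type and mutant plate controls; inactive = inhibition below 50%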;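 note: 0% = wild type cc124 cells in DMSO and 100% = ciliumless bld1 mutant cells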). The note with it: OD600 absorbance, 2 days, at 10 µM, stronger effect = higher value.
The mark [10] stands for this setting: measured here: cell density z-score.
The mark [11] stands for this setting: measured here: nuclear c-Myc green intensity z-score.
The mark [12] stands for this setting: measured here: nuclear pErk red intensity z-score, stronger effect = higher value.

Sequence of Muscarinic acetylcholine receptor M4 (Homo sapiens) (P08173 whole entry, looked up): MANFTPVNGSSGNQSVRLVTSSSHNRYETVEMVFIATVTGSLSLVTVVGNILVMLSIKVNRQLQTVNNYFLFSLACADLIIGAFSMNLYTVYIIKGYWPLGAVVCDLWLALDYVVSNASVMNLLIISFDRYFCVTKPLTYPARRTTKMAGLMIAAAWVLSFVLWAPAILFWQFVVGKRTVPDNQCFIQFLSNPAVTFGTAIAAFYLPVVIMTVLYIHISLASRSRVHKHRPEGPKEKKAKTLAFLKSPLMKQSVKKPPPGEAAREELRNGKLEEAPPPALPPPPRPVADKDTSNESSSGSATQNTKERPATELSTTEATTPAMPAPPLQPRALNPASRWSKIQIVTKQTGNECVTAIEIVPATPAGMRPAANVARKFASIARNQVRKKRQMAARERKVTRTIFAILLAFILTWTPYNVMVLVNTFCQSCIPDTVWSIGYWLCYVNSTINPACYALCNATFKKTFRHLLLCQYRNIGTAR
Sequence of Voltage-gated potassium channel subunit beta-2 (Rattus norvegicus) (P62483 whole entry, looked up): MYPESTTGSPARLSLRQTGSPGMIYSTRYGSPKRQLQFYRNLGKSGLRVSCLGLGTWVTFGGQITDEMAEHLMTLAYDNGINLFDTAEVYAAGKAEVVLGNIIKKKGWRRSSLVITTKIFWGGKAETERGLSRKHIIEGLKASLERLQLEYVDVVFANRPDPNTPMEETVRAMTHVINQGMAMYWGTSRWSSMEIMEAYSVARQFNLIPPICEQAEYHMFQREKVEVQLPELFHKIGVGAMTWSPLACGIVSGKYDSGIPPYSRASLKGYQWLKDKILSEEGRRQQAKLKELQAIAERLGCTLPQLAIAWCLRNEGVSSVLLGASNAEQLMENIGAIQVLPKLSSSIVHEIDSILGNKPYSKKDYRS
Sequence of Dual specificity protein phosphatase 6 (Homo sapiens) (Q16828 whole entry, looked up): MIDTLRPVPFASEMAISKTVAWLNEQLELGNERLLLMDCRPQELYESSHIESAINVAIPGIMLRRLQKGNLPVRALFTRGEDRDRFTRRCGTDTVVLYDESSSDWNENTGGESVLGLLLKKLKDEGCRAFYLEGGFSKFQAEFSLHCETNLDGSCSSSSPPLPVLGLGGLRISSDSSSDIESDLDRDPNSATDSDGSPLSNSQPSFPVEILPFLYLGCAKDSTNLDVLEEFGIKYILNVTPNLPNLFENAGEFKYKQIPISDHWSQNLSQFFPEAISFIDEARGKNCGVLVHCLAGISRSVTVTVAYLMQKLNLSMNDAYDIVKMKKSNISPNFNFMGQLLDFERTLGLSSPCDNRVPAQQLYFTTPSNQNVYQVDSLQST

For `CCc1nc(NCC(C)C)c(C#N)c2c1COC(C)(C)C2`, in test [1], the cell count came out at 547. The inhibition in test [1] was 7.2% (inactive); in test [2], -13.8% (inactive); in test [4] it was -9.91% (inactive); in test [9], -8.36% (inactive). The nuclei count in test [2] was 106%. In addition, the z-score in test [3] (setting [10]) is -2.04; in [3] (setting [11]), -0.00331; in [3] (setting [12]), 2.22. Also, the fluorescence slope is -0.203 (inactive) in test [5] and 0.00805 (inactive) in test [7]. In addition, the NADPH fluorescence slope in test [6] was 2.4e-07 (inactive). Also, the result in test [8] was inactive.

`CCCc1cc(NCCCCO)n2c(nc3ccccc32)c1C#N`: the cell count in [1] worked out at 484. For the same molecule, the inhibition is -2.4% (inactive) in [1], -67.8% (inactive) in test [2], 21.8% (inactive) in test [4] and 26.9% (inactive) in [9]. Besides, the nuclei count in test [2] was 112%. Besides, the z-score in test [3] (setting [10]) is -0.769; in test [3] (setting [11]), -0.182; in [3] (setting [12]), 0.272. Moreover, the fluorescence slope in test [5] is -0.238 (inactive); in test [7], 0.00464 (inactive). Moreover, in test [6], the NADPH fluorescence slope is -2.1e-05 (inactive). In test [8], the result was inactive.

As for `CC1(C)Cc2c(C#N)c(SCc3nc4ccccc4[nH]3)nc(N3CCOCC3)c2CO1`, the cell count in test [1] is 464. Moreover, the inhibition in test [1] was -6.9% (inactive); in [2], -111% (inactive); in test [4], 3.97% (inactive); in test [9], -18.5% (inactive). Moreover, in [2], the nuclei count worked out at 99.1%. Moreover, the z-score in test [3] (setting [10]) was -1.63; in [3] (setting [11]), 0.58; in [3] (setting [12]), -0.0845. Further, the fluorescence slope was -0.39 (inactive) in [5] and 0.00539 (inactive) in [7]. Further, the NADPH fluorescence slope in test [6] was 1.4e-05 (inactive). In addition, in [8], the call was inactive.

For `C=C(C)CSc1nnc2n(C)c(=O)c3c4c(sc3n12)CCC4`, the cell count in test [1] was determined as 334. Moreover, the inhibition in test [1] is 8.5% (inactive); in test [2] it was -1.8% (inactive); in test [4], 15.4% (inactive); in test [9], 41.8% (inactive). For the same molecule, the nuclei count in test [2] amounted to 118%. Besides, the z-score is 1.02 in [3] (setting [10]), -0.186 in test [3] (setting [11]) and -0.897 in test [3] (setting [12]). In addition, the fluorescence slope is -0.438 (inactive) in [5] and 0.00483 (inactive) in [7]. Further, in test [6], the NADPH fluorescence slope is -0.000119 (inactive). For the same molecule, in test [8], the molecule was classed as inactive.

With `CSc1nc2sc3c(c2c2nnnn12)CCC3`, the cell count in test [1] was determined as 594. The inhibition in test [1] was -5.2% (inactive); in test [2] it was -73% (inactive); in [4] it was 1.63% (inactive); in [9], 17.9% (inactive). Moreover, the nuclei count in test [2] was found to be 143%. Further, the z-score in [3] (setting [10]) was -0.0727; in test [3] (setting [11]), 0.543; in test [3] (setting [12]), 0.37. Also, the results for the fluorescence slope in [5] and in [7] were -0.441 (inactive) and 0.00506 (inactive), respectively. Further, the NADPH fluorescence slope in test [6] was -0.000113 (inactive). Moreover, the molecule was classed as inactive in test [8].

Regarding `O=C(Cc1ccc(Cl)cc1)Nc1cccc(-c2nnc(-c3ccco3)o2)c1`, the cell count in test [1] was 695. In addition, the inhibition in test [1] was -4% (inactive); in test [2], 32.2% (inactive); in test [4] it was 7.21% (inactive); in test [9] it was 5.58% (inactive). Besides, the nuclei count in [2] is 162%. Also, the values for the z-score in test [3] (setting [10]), in [3] (setting [11]) and in test [3] (setting [12]) were 0.714, 1.13 and -0.033, respectively. Also, the figures for the fluorescence slope in test [5] and in test [7] were -0.476 (inactive) and 0.006 (inactive), respectively. Moreover, in test [6], the NADPH fluorescence slope is -7.5e-05 (inactive). Moreover, the result in test [8] was inactive.

Turning to `COc1ccc(C2C(C#N)=C(C)NC3=C2C(=O)c2ccccc23)cc1` (stereo unspecified), the cell count in test [1] turned out to be 678. In addition, the inhibition in test [1] was 0.7% (inactive); in test [2] it was -27.5% (inactive); in [4] it was 21.8% (inactive); in test [9], -2.6% (inactive). In test [2], the nuclei count worked out at 145%. The z-score in [3] (setting [10]) is 1.09; in test [3] (setting [11]), 1.69; in [3] (setting [12]), -1.69. For the same molecule, the fluorescence slope was -0.5 (inactive) in test [5] and 0.00419 (inactive) in test [7]. Besides, the NADPH fluorescence slope in [6] was -4.8e-05 (inactive). The molecule was classed as inactive in test [8].

Broadly, the inhibition is the change of the read-out against control, counted positive when it falls.
